Here are results for 20 sequences from the EternaBench riboswitch data.

The test system of the series is MS2 coat protein. The series can be described thus: apparent Kd, MS2 coat protein; higher = weaker binding; RNA-MaP array; FMN 200 µM where present. The method in brief:
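The apparent Kd comes from binding curves fitted cluster by cluster, filtered, and summarised as a median. Those curves followed SNAP-549-labelled MS2 coat protein from 0.7 or 1.5 nM, doubling to 3 µM, on Illumina sequencing-chip clusters where stalled E. coli RNA polymerase had transcribed the designs, without and then with constant ligand. The buffer was 100 mM Tris-HCl pH 7.5, 80 mM KCl, 4 mM MgCl2, BSA, DTT, yeast tRNA and Tween-20, and green signal was normalised to red-channel RNA signal and control-cluster median Fmax.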

Where [1] appears, read: designed as: OFF switch for flavin mononucleotide, no ligand.
Where [2] appears, read: ligand present: flavin mononucleotide, designed as: OFF switch for flavin mononucleotide.
[3] abbreviates: designed as: ON switch for flavin mononucleotide, no ligand.
Setting [4] is: ligand present: flavin mononucleotide, designed as: ON switch for flavin mononucleotide.

As for “GAUACACAUGAGGAUCACCCAUGUGAGGAUAUGCGUACGUUGUCCGUAGGCGACGUGCGCAGAAGGCGCAAGGU”, the “apparent Kd” value worked out at 83.2 nM under setting [1] and 95.3 nM under setting [2].
As to “CCUCAGUUAGGAUAUUACUAAUCACUAACCGGGCAACUGGGUAAGAAGGAACAUGAGGAUCACCCAUGUUACGU”, the “apparent Kd” value by setting is: under setting [1], 22.1 nM; under setting [2], 22.2 nM.
With “ACGACGAAAGUCGAACGAUGUAGCAGAAGGACAUGAGGAUCACCCAUGUCAGCUGUAAAAGCCAUGUAGGAUAUGCUACAUCGA”, the “apparent Kd” value runs as follows: under setting [1], 3.51 nM; under setting [2], 4.4 nM.
As to “ACAAAUCCUGACAUGAGGAUCACCCAUGUUAGAUUGUUAUGUCAGGAUAUUAUCUGGCAACCAGAUGAGAAGGGACGAUUUGUG”, the “apparent Kd” value runs as follows: under setting [3], 722 nM; under setting [4], 64.7 nM.
The like results for “GGUACUAUCACAGGAUAUGCUUUCCUUUGGGAAGCAGAAGGGUGUAACAUGAGGAUCACCCAUGUGGUGCCAGGGCGUGGGCCC” were, in that order, 154 nM and 17 nM.
For “GACUGACGAGGAUAUACAUGAGGAUCACCCAUGUAAGAUCAGCGACGAUAGUCGCAAUGUAGAAGGCGUCAGUC”, the “apparent Kd” value was 29.8 nM under setting [1] and 293 nM under setting [2].
On to “CCCAUCGCAUGAGGAUAUGGUCAGCUUUGCUGACCAGAAGGCAUGUCAUAAGACAUGAGGAUCACCCAUGUAGUUAAGAUGGGA”, for which the “apparent Kd” value under setting [3] came to 654 nM and the “apparent Kd” value under setting [4] was determined as 48.3 nM.
With “CUUUUGUGAGGAUAUCAGUAUUAAAAAAAUAAAAUUACUACUGAGAAGGCACAUGAGGAUCACCCAUGUUCCUC”, the “apparent Kd” value by setting is: under setting [1], 32.7 nM; under setting [2], 168 nM.
“CGCUGUCAUGCAGGAUAUGCAUUGGAUUACAAUGCAGAAGGGCGAUUACAUGAGGAUCACCCAUGUGUAGACAGUGAAGAAGAG”: the “apparent Kd” value runs as follows: under setting [3], 415 nM; under setting [4], 34.4 nM.
Take “AGCGAGCUAGGAUAUACAUGAGGAUCACCCAUGUCUUUUUAGUACUACGGUGGAAGAUGUAGAAGGAGUGAGAA”: the “apparent Kd” value is, setting by setting: under setting [1], 95.1 nM; under setting [2], 68.3 nM.
Consider “AUGUUAUUGGAAGGAUAUAGUUUACUAUUCUAACAUGAGGAUCACCCAUGUAACCUUAUGUGUAUCUAGAAGGUCCAUAACUUA”, for which the “apparent Kd” value is, setting by setting: under setting [1], 54.6 nM; under setting [2], 62.3 nM.
The like results for “UUCUACAAGUAAGGAUAUCGGCUAUAGUUAACUCGAGAAGGUACAUGAGGAUCACCCAUGUAGUAGAUACAGACUACUGGCUUG” were, in that order, 10.9 nM and 13.3 nM.
Regarding “AUCAUGUGAGGAUAUGUGAUCAACCUUCUGUAUAGAUGAUUACAGAAGGCACAUGAGGAUCACCCAUGUAGAUC”, the “apparent Kd” value under setting [1] came to 70.9 nM and the “apparent Kd” value under setting [2] was found to be 79 nM.
On the same counts, the results for “ACAUGAGGAUCACCCAUGUAUUACAUGGUUAAGUUUAUUAACAGAAGGCGAAAUUACCACUUUUUCGAGGAUAUGUUUUCUAUA” are 45.1 nM and 58.4 nM.
On to “UUGAUGUCAGGAUAUGCUUAAUAUAUUUUAUUAUAAUAUAUACAUGAGGAUCACCCAUGUAGAAGGGACAUUGU”, for which the “apparent Kd” value is, setting by setting: under setting [1], 28.7 nM; under setting [2], 23.8 nM.
In the case of “CUGGUUCUCGUAGGAUAUGUAGGAUAUGCCUACAUGAGGAUCACCCAUGUUCGCAUGGCAGAAGGACAGAAGGACGAUCACCAC”, the “apparent Kd” value runs as follows: under setting [3], 323 nM; under setting [4], 20.7 nM.
In the case of “UGUUGUUCAGGAUAUGAUGUAUAAUACAUGAGGAUCACCCAUGUGGGUCCUGAUUUGGCGUCAGAAGGGAAUGUUG”, the “apparent Kd” value came to 88.3 nM under setting [1] and 146 nM under setting [2].
The like results for “ACUAAACGAGGAUAUACUGACAGGCCUCAGACAUACAUCAAACAUGAGGAUCACCCAUGUAGAAGGCGUAAACU” were, in that order, 37.2 nM and 36.7 nM.
Take “CUGAUGUGAGGAUAUCGGGCUACAGCCAGGCUGCUAGCAUACGAGAAGGCACAUGAGGAUCACCCAUGUGAGAA”: the “apparent Kd” value was 48.3 nM under setting [1] and 49.1 nM under setting [2].
Regarding “GCCAUCACGUGAGGAUAUGCUCCCGUUUCGGGAGCAGAAGGCAUGUCAUAAGACAUGAGGAUCACCCAUGUAGUUAAGAUGGCA”, the “apparent Kd” value runs as follows: under setting [3], 317 nM; under setting [4], 12 nM.
